Several values for one entry are separate records, joined by “and”; a condition that tells them apart may be missing. Equal entries are not always repeated.
Columns and labels:
[1] = biological target: T1, Angiotensin II receptor (AT-1) type-1 (Rattus norvegicus, UniProt P29089+P25095); assay: Specific binding inhibition of [125I]AII to Angiotensin II receptor, type 1 in rat liver membrane; type: cell membranes
T1 sequence (P29089 whole entry): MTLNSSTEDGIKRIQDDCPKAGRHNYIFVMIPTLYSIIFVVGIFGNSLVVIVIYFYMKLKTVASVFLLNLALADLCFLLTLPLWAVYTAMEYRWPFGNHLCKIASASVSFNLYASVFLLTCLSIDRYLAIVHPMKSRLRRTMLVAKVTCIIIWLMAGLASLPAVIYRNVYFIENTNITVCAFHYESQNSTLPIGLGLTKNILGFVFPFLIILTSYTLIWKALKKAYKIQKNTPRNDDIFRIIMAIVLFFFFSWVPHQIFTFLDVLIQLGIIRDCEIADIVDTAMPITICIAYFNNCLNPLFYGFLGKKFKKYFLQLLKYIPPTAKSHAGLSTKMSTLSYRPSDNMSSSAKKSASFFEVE
T1 sequence (P25095 whole entry): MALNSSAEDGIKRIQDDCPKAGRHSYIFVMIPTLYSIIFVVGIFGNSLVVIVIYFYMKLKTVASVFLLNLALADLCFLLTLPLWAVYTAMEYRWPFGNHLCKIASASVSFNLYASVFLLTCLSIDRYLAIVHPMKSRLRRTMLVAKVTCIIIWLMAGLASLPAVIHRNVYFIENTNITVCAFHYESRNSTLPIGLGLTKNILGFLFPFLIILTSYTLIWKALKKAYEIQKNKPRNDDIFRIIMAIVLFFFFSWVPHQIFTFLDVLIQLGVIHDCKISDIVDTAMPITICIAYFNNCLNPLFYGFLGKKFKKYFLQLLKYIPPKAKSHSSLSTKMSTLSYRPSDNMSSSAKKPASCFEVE

[2] = biological target: T2, Angiotensin II receptor (AT-1) type-1 (Rattus norvegicus) (UniProt P29089+P25095); assay: Inhibition of pressor response induced by infusion of AII in rats when dose is administered intravenously; type: functional
In short: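 Normotensive Sprague-Dawley pithed rats (n = 4), BP recorded by carotid catheter. AII 0.75 μg/kg injected via jugular vein; three control responses taken. Each later AII challenge followed, by 5 min, an iv injection of antagonist at increasing doses, in water or water with 2 equiv NaOH.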

[3] = biological target: T2, Angiotensin II receptor (AT-1) type-1 (Rattus norvegicus); assay: Inhibition of pressor response induced by infusion of angiotensin II in rats, administered perorally; type: functional
In short: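 Sprague-Dawley rats (n = 18-28) dosed by gastric tube in groups; vehicle water or water with 2 equiv NaOH; controls given water. At 50 min rats anaesthetised, pithed, ventilated, with carotid and jugular catheters. At 1 h post-dose AII 0.75 μg/kg iv given.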

Compound	IC50 [1] [nM]	ID50 [2]	ID50 [3]
CCCCc1nc(SC)c(C(=O)NCC(=O)OC)n1Cc1ccc(-c2ccccc2S(=O)(=O)NC(=O)NCCC)cc1	0.8	0.05 mg/kg	2.4 mg/kg
CCCCc1nc(SC)c(CO)n1Cc1ccc(-c2ccccc2S(=O)(=O)NC(=O)NCCC)cc1	4.5	0.21 mg/kg	> 10 mg/kg
CCCCc1nc(SC)c(C(=O)O)n1Cc1ccc(-c2ccccc2S(N)(=O)=O)cc1	36	5.6 mg/kg	> 30 mg/kg
CCCCc1nc(SC)c(C(=O)NC(C(=O)O)C(C)CC)n1Cc1ccc(-c2ccccc2S(=O)(=O)NC(=O)NCCC)cc1 (stereo not given)	0.3	0.37 mg/kg	2.11 mg/kg
CCCCc1nc([S+](C)[O-])c(C(=O)O)n1Cc1ccc(-c2ccccc2S(=O)(=O)NC(=O)NCCC)cc1 (stereo not given)	3.1	0.14 mg/kg	> 10 mg/kg
CCCCc1nc(SC)c(C(N)=O)n1Cc1ccc(-c2ccccc2S(=O)(=O)NC(=O)NCCC)cc1	1	0.06 mg/kg	2.83 mg/kg
CCCCc1nc(SC)c(C(=O)O)n1Cc1ccc(-c2ccccc2S(=O)(=O)NC(=O)NC)cc1		0.27 mg/kg	4.94 mg/kg
CCCNC(=O)NS(=O)(=O)c1ccccc1-c1ccc(Cn2c(C)nc(SC)c2C(=O)O)cc1	15		
CCCCc1nc(Sc2cccs2)c(C(=O)O)n1Cc1ccc(-c2ccccc2S(=O)(=O)NC(=O)NCCC)cc1	0.2	2.01 mg/kg	
CCCCc1nc(SC)c(C(=O)NCC(=O)O)n1Cc1ccc(-c2ccccc2S(=O)(=O)NC(=O)NCCC)cc1	1.5	0.06 mg/kg	3.55 mg/kg
CCCCc1nc(SC)c(C(=O)O)n1Cc1ccc(-c2ccccc2S(=O)(=O)NC(C)=O)cc1	1	0.13 mg/kg	2.02 mg/kg
CCCCc1nc(SC)c(C(=O)O)n1Cc1ccc(-c2ccccc2C(=O)NC(=O)NCCC)cc1	114		
CCCCc1nc(SC)c(C(=O)OCC)n1Cc1ccc(-c2ccccc2S(=O)(=O)NC(=O)NCCC)cc1	0.4	0.08 mg/kg	1.13 mg/kg
CCCCc1nc(SC)c(C(=O)O)n1Cc1ccc(-c2ccccc2S(=O)(=O)NC(=O)N(CC)CC)cc1	4.7		
CCCCc1nc(SC)c(C(=O)O)n1Cc1ccc(-c2ccccc2S(=O)(=O)NC(=O)OCC)cc1	0.9	0.07 mg/kg	0.38 mg/kg
CCCNC(=O)NS(=O)(=O)c1ccccc1-c1ccc(Cn2c(C3CC3)nc(SC)c2C(=O)O)cc1	7.7		
CCCNC(=O)NS(=O)(=O)c1ccccc1-c1ccc(Cn2c(CCC)nc(SC)c2C(=O)O)cc1	0.2		
CCCCc1nc(Cl)c(C(=O)O)n1Cc1ccc(-c2ccccc2S(=O)(=O)NC(=O)NCCC)cc1	1	0.16 mg/kg	3.1 mg/kg
CCCCc1nc(SC)c(C(=O)O)n1Cc1ccc(-c2ccccc2S(=O)(=O)NC(=O)NCC)cc1		0.17 mg/kg	1.12 mg/kg
CCCCc1nc(SC)c(C(=O)OCc2ccccc2)n1Cc1ccc(-c2ccccc2S(=O)(=O)NC(=O)NCCC)cc1	0.1	0.2 mg/kg	1.73 mg/kg
CCCCc1nc(SC)c(C(=O)O)n1Cc1ccc(-c2ccccc2S(=O)(=O)NS(=O)(=O)C(F)(F)F)cc1	0.8	1.45 mg/kg	
CCCCc1nc(SC)c(C(=O)O)n1Cc1ccc(-c2ccccc2S(=O)(=O)NC(=O)OCC=C(C)C)cc1	1.8		
CCCCc1nc(SC)c(C(=O)O)n1Cc1ccc(-c2ccccc2S(=O)(=O)NC(=O)NCc2cccnc2)cc1	0.9		

Compound	IC50 [1] [nM]	ID50 [2]	ID50 [3]
CCCCc1nc(SCSC)c(C(=O)O)n1Cc1ccc(-c2ccccc2S(=O)(=O)NC(=O)NCCC)cc1	0.2		2.75 mg/kg
CCCCc1nc(SCCCCO)c(C(=O)O)n1Cc1ccc(-c2ccccc2S(=O)(=O)NC(=O)NCCC)cc1	0.4	0.12 mg/kg	9.81 mg/kg
CCCCc1nc(Sc2ccccc2)c(C(=O)O)n1Cc1ccc(-c2ccccc2S(=O)(=O)NC(=O)NCCC)cc1	0.3	0.67 mg/kg	> 10 mg/kg
CCCCc1nc(SC)c(C(=O)O)n1Cc1ccc(-c2ccccc2S(=O)(=O)NC(=O)c2ccccc2)cc1	0.09	0.4 mg/kg	
CCCCc1nc(SCC(F)(F)F)c(C(=O)O)n1Cc1ccc(-c2ccccc2S(=O)(=O)NC(=O)NCCC)cc1	0.6	0.8 mg/kg	2.28 mg/kg
CCCCc1nc(SCCCO)c(C(=O)O)n1Cc1ccc(-c2ccccc2S(=O)(=O)NC(=O)NCCC)cc1	0.2	0.11 mg/kg	5.74 mg/kg
CCCCc1nc(SC)c(C(=O)OC(C)(C)C)n1Cc1ccc(-c2ccccc2S(=O)(=O)NC(=O)NCCC)cc1	0.6	0.1 mg/kg	
CCCCOC(=O)NS(=O)(=O)c1ccccc1-c1ccc(Cn2c(CCCC)nc(SC)c2C(=O)O)cc1	0.1	0.1 mg/kg	0.6 mg/kg
CCCCc1nc(SCC(F)(F)C(F)(F)CO)c(C(=O)O)n1Cc1ccc(-c2ccccc2S(=O)(=O)NC(=O)NCCC)cc1	0.3	0.83 mg/kg	5.3 mg/kg
CCCCc1nc(SC(F)F)c(C(=O)O)n1Cc1ccc(-c2ccccc2S(=O)(=O)NC(=O)NCCC)cc1	0.5	0.07 mg/kg	0.73 mg/kg
CCCCc1nc(SC)c(C(=O)O)n1Cc1ccc(-c2ccccc2S(=O)(=O)/N=C(/S)NCCC)cc1	2.1	1.15 mg/kg	
CCCCc1nc(S(C)(=O)=O)c(C(=O)O)n1Cc1ccc(-c2ccccc2S(=O)(=O)NC(=O)NCCC)cc1	3.2	0.06 mg/kg	> 10 mg/kg
CCCCc1nc(SCCCCOC(C)=O)c(C(=O)O)n1Cc1ccc(-c2ccccc2S(=O)(=O)NC(=O)NCCC)cc1	0.3	0.6 mg/kg	> 10 mg/kg
CCCCc1nc(SC)c(C(=O)NC)n1Cc1ccc(-c2ccccc2S(=O)(=O)NC(=O)NCCC)cc1	2.1	0.02 mg/kg	4.86 mg/kg
CCCCc1nc(SC)c(C(=O)NS(=O)(=O)c2ccccc2)n1Cc1ccc(-c2ccccc2S(=O)(=O)NC(=O)NCCC)cc1	0.8	1.15 mg/kg	
CCCCc1nc(C(=O)O)c(SC)n1Cc1ccc(-c2ccccc2S(=O)(=O)NC(=O)NCCC)cc1	103		
CCCCc1nc(SC)c(C(=O)O)n1Cc1ccc(-c2ccccc2S(=O)(=O)NC(=O)NCCC)cc1	0.3	0.11 mg/kg and 0.13 mg/kg	0.7 mg/kg and 0.4 mg/kg
CCCCc1nc(SC)c(C(=O)O)n1Cc1ccc(-c2ccccc2S(=O)(=O)NC(=O)OC)cc1	0.9	0.1 mg/kg	1.54 mg/kg
CCCCNC(=O)NS(=O)(=O)c1ccccc1-c1ccc(Cn2c(CCCC)nc(SC)c2C(=O)O)cc1		0.09 mg/kg	0.21 mg/kg
CCCCc1nc(SC(F)(F)F)c(C(=O)O)n1Cc1ccc(-c2ccccc2S(=O)(=O)NC(=O)NCCC)cc1	0.8	0.11 mg/kg	1.28 mg/kg
CCCNC(=O)NS(=O)(=O)c1ccccc1-c1ccc(Cn2c(CC)nc(SC)c2C(=O)O)cc1	1.3		
CCCCc1nc(SC)c(C(=O)OCC)n1Cc1ccc(-c2ccccc2S(=O)(=O)N(C)C(=O)NCCC)cc1	78		

Source: ChEMBL document CHEMBL1128415 (J Med Chem, 1995)
